One experiment concerns the target T1, Adenosine receptor A2b (Homo sapiens, UniProt P29275).
T1 sequence (P29275 whole entry): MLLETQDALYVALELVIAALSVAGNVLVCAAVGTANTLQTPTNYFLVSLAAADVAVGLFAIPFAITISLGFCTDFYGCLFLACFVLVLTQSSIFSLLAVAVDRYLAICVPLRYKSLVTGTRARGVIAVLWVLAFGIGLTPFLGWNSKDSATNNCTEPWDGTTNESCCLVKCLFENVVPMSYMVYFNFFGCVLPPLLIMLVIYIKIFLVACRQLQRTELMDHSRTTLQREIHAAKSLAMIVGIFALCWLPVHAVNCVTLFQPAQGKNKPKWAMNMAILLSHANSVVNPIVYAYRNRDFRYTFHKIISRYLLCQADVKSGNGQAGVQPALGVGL
The experiment can be described thus: Displacement of [3H]ZM-241385 from human recombinant adenosine A2B receptor expressed in HEK293 cells. In kind it is cell-based. In outline:
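Membranes from HEK293 cells stably expressing human A2B receptor; competition with 10 nM radioligand, 50 µg membrane protein, in 50 mM Tris/1 mM EDTA with 1 U/mL adenosine deaminase, 25 °C for 90 min with gentle agitation; filtration, four ice-cold Tris/MgCl2 washes. Nonspecific binding defined with 10 µM unlabelled ligand; Ki calculated.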

The species named for experiment [1] is Homo sapiens. The experiment can be described thus: Selectivity for human recombinant adenosine A2B receptor over human recombinant adenosine A1 receptor.
Experiment [2] is filed under the species Homo sapiens. Kind of experiment: Selectivity for human recombinant adenosine A2B receptor over human recombinant adenosine A3 receptor.
Another experiment addresses Adenosine receptor A2a (Homo sapiens, UniProt P29274). The experiment can be described thus: Displacement of [3H]ZM-241385 from human recombinant adenosine A2A receptor expressed in HEK293 cells. Format: cell-based. The method, boiled down:
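Membranes from HEK293 cells stably expressing human A2A receptor; 2 nM radioligand competed in 50 mM Tris/1 mM EDTA with 1 U/mL adenosine deaminase for 90 min at 25 °C with agitation; filtration, four ice-cold Tris/MgCl2 washes. Nonspecific binding defined with 1 µM unlabelled ligand; Ki computed.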
(In general: In a radioligand displacement assay an active substance lowers the binding of a labelled ligand.)

Experiment [3] is filed under the species Homo sapiens. Kind of experiment: Selectivity for human recombinant adenosine A2B receptor over human recombinant adenosine A2A receptor.
The target in the next experiment is T2, Adenosine receptor A1 (Homo sapiens, UniProt P30542).
T2 sequence (P30542 whole entry): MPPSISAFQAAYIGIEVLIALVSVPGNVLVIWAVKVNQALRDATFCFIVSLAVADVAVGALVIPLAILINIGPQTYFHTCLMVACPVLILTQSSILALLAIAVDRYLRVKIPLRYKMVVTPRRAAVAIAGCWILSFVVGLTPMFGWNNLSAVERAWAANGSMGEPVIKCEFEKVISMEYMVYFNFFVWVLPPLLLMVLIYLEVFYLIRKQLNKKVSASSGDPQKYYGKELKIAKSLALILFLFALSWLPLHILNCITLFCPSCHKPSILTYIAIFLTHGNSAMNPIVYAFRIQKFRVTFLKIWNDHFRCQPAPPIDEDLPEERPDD
The experiment can be described thus: Displacement of [3H]CPX from human recombinant adenosine A1 receptor expressed in CHO cells. Format: cell-based. In outline: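 CHO cell membranes stably expressing human A1 receptor; 0.5 nM [3H]CPX competed with test compound in 50 mM Tris/1 mM EDTA plus 1 U/mL adenosine deaminase, 25 °C, 90 min, gentle agitation; filtration and four ice-cold Tris/MgCl2 washes. Nonspecific binding defined with 1 µM CPX; Ki values derived.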

Another experiment has as its target T3, Adenosine receptor A3 (Homo sapiens, UniProt P0DMS8).
T3 sequence (P0DMS8 whole entry): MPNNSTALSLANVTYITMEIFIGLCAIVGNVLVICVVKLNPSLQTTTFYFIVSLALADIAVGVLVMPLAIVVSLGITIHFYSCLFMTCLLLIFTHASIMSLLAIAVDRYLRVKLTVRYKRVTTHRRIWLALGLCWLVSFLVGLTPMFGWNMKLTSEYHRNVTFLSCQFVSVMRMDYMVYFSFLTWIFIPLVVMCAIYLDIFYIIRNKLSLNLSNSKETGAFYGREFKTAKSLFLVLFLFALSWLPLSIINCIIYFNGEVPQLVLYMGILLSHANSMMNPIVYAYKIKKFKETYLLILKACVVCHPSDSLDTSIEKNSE
Kind of experiment: Displacement of [125I]ABMECA from human recombinant adenosine A3 receptor expressed in CHO cells. Format: cell-based. In outline: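 Human A3 receptor stably expressed in CHO cells; membranes incubated with 0.1 nM 125I-AB-MECA and test compound in 50 mM Tris, 1 mM EDTA, 10 mM MgCl2 plus 1 U/mL adenosine deaminase, 25 °C, 90 min; filtration, four ice-cold washes. Nonspecific binding defined with 1 µM IB-MECA; Ki determined.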

This note sets out measurements from ChEMBL document CHEMBL1145545, “Discovery of a novel A2B adenosine receptor antagonist as a clinical candidate for chronic inflammatory airway diseases” (J Med Chem, 2008).

Molecules are shown by their SMILES.

Adenosine receptor A2a, sequence (P29274 whole entry): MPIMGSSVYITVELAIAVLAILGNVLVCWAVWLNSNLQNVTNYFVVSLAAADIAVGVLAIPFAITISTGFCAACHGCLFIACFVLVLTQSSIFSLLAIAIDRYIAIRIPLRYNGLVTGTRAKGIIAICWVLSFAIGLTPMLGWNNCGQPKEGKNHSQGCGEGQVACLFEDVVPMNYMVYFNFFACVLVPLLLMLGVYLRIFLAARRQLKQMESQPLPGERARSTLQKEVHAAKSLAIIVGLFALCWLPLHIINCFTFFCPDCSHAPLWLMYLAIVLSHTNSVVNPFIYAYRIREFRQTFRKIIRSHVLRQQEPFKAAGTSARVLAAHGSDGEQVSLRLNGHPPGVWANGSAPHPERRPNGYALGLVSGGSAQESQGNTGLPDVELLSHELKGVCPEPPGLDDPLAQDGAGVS

The term Ki denotes the dissociation constant of the complex between target and ligand, obtained from inhibition or displacement. Regarding `CCn1c(=O)c2[nH]c(-c3cn[nH]c3)nc2n(C)c1=O`, the Ki on Adenosine receptor A2b is 120 nM.
Take `Cn1c(=O)n(CC2CC2)c(=O)c2[nH]c(-c3cnn(Cc4cccc(C(F)(F)F)c4)c3)nc21`: the figures for the Ratio Ki in the experiment filed under Homo sapiens [1], in the experiment listed under Homo sapiens [2] and in the experiment listed under Homo sapiens [3] were 8, 7 and 15, respectively. Moreover, the Ki came to 312 nM at Adenosine receptor A2a, 167 nM at Adenosine receptor A1, 21 nM at Adenosine receptor A2b and 160 nM on Adenosine receptor A3.
With `CCCn1c(=O)c2[nH]c(-c3cnn(Cc4cccc(F)c4)c3)nc2n(CC)c1=O`, the Ratio Ki in the experiment filed under Homo sapiens [1] was 34; in the experiment listed under Homo sapiens [2] it was 27; in the experiment filed under Homo sapiens [3], 71. Besides, the Ki at Adenosine receptor A2a is 2500 nM; on Adenosine receptor A1, 1200 nM; on Adenosine receptor A2b it was 35 nM; at Adenosine receptor A3, 950 nM.
Consider `CCCn1c(=O)c2[nH]c(-c3cnn(Cc4cccc(C(F)(F)F)c4)c3)nc2n(C)c1=O`, for which the Ratio Ki in the experiment listed under Homo sapiens [1] amounted to 31; in the experiment listed under Homo sapiens [2], 29; in the experiment listed under Homo sapiens [3], 32. For the same molecule, the Ki on Adenosine receptor A2a was found to be 450 nM; at Adenosine receptor A1, 441 nM; at Adenosine receptor A2b it was 14 nM; on Adenosine receptor A3 it was 408 nM.
For `CCCn1c(=O)c2[nH]c(-c3cnn(Cc4ccccn4)c3)nc2n(CC)c1=O`, the Ratio Ki in the experiment listed under Homo sapiens [1] and in the experiment listed under Homo sapiens [3] was 9 each time. In addition, the Ki stood at 411 nM at Adenosine receptor A2a, 410 nM at Adenosine receptor A1 and 46 nM on Adenosine receptor A2b.
As for `CCCCn1c(=O)c2[nH]c(-c3cnn(Cc4cccc(C(F)(F)F)c4)c3)nc2n(C)c1=O`, the Ratio Ki in the experiment filed under Homo sapiens [1] stood at 38; in the experiment listed under Homo sapiens [2], 41; in the experiment filed under Homo sapiens [3] it was 43. In addition, the Ki at Adenosine receptor A2a is 481 nM; on Adenosine receptor A1, 427 nM; at Adenosine receptor A2b it was 11 nM; at Adenosine receptor A3, 453 nM.
For the molecule `CCCn1c(=O)c2[nH]c(-c3cnn(Cc4ccc[n+]([O-])c4)c3)nc2n(CC)c1=O`, the Ratio Ki stood at 2 in the experiment listed under Homo sapiens [1] and 4 in the experiment filed under Homo sapiens [3]. In addition, the Ki at Adenosine receptor A2a turned out to be 1950 nM; on Adenosine receptor A1, 1120 nM; at Adenosine receptor A2b, 506 nM.
In the same order, the values of `CCCn1c(=O)c2[nH]c(-c3cnn(Cc4noc(-c5ccc(Cl)cc5)n4)c3)nc2n(CC)c1=O` are above 18, above 15, above 5000 nM, above 6000 nM and 335 nM.
In the same order, the values of `CCCCn1c(=O)c2[nH]c(-c3cnn(Cc4ccccc4)c3)nc2n(C)c1=O` are 13, 8, 247 nM, 416 nM and 30 nM.
In the case of `CC(C)Cn1c(=O)c2[nH]c(-c3cnn(Cc4cccc(F)c4)c3)nc2n(C)c1=O`, the Ratio Ki in the experiment filed under Homo sapiens [1] stood at 6; in the experiment filed under Homo sapiens [2], 2; in the experiment filed under Homo sapiens [3] it was 5. Also, the Ki at Adenosine receptor A2a is 301 nM; on Adenosine receptor A1 it was 352 nM; on Adenosine receptor A2b it was 60 nM; on Adenosine receptor A3, 107 nM.
Take `CCn1c(=O)c2[nH]c(-c3cnn(Cc4cccc(C(F)(F)F)c4)c3)nc2n(C)c1=O`: the Ratio Ki in the experiment listed under Homo sapiens [1] stood at 45; in the experiment filed under Homo sapiens [2], 43; in the experiment listed under Homo sapiens [3], 39. For the same molecule, the Ki on Adenosine receptor A2a is 234 nM; on Adenosine receptor A1, 274 nM; on Adenosine receptor A2b, 6 nM; at Adenosine receptor A3, 262 nM.
With `CCCn1c(=O)c2[nH]c(-c3cnn(Cc4cccc(C(F)(F)F)c4)c3)nc2n(CCC)c1=O`, the Ratio Ki turned out to be 12 in the experiment listed under Homo sapiens [1], 10 in the experiment filed under Homo sapiens [2] and 28 in the experiment listed under Homo sapiens [3].
In the case of `CCCn1c(=O)c2[nH]c(-c3cnn(Cc4cc(-c5ccc(Cl)cc5)on4)c3)nc2n(CC)c1=O`, the results for the Ratio Ki in the experiment filed under Homo sapiens [1] and in the experiment filed under Homo sapiens [3] were 5 and 18, respectively. Moreover, the values for the Ki at Adenosine receptor A2a, at Adenosine receptor A1 and on Adenosine receptor A2b were 781 nM, 200 nM and 42 nM, respectively.
With `CC(C)Cn1c(=O)c2[nH]c(-c3cnn(Cc4cccc(C(F)(F)F)c4)c3)nc2n(C)c1=O`, the Ratio Ki in the experiment listed under Homo sapiens [1] and in the experiment listed under Homo sapiens [3] was 3 throughout. The Ki turned out to be 633 nM on Adenosine receptor A2a, 617 nM on Adenosine receptor A1 and 199 nM on Adenosine receptor A2b.
In the case of `CCCn1c(=O)c2[nH]c(-c3cn[nH]c3)nc2n(CC)c1=O`, the Ratio Ki in the experiment filed under Homo sapiens [1] was determined as 4; in the experiment filed under Homo sapiens [3] it was 10. Besides, the Ki at Adenosine receptor A2a came to 496 nM; at Adenosine receptor A1, 178 nM; on Adenosine receptor A2b, 49 nM.
As to `CCn1c(=O)c2nc(-c3cnn(Cc4cccc(F)c4)c3)[nH]c2n(CC)c1=O`, the Ratio Ki was 76 in the experiment filed under Homo sapiens [1], 91 in the experiment listed under Homo sapiens [2] and 58 in the experiment filed under Homo sapiens [3].
Take `CCCn1c(=O)c2[nH]c(-c3cnn(Cc4ccccc4)c3)nc2n(CC)c1=O`: the Ratio Ki in the experiment filed under Homo sapiens [1] was 9; in the experiment listed under Homo sapiens [3], 8. The Ki on Adenosine receptor A2a amounted to 261 nM; on Adenosine receptor A1, 275 nM; at Adenosine receptor A2b, 31 nM.
In the same order, the values of `CCCn1c(=O)c2[nH]c(-c3cnn(Cc4cccnc4)c3)nc2n(CC)c1=O` are 23, 14, 312 nM, 522 nM and 22 nM.
In the same order, the values of `CCCn1c(=O)c2[nH]c(-c3cnn(Cc4ccccc4)c3)nc2n(C)c1=O` are 30, 6, 125 nM, 582 nM and 19 nM.
In the same order, the values of `CCn1c(=O)n(CC2CC2)c(=O)c2[nH]c(-c3cn[nH]c3)nc21` are 2, 6, 234 nM, 76 nM and 38 nM.
As to `CC(C)Cn1c(=O)c2[nH]c(-c3cn[nH]c3)nc2n(C)c1=O`, the Ratio Ki was 9 in the experiment filed under Homo sapiens [1] and 33 in the experiment listed under Homo sapiens [3]. For the same molecule, the Ki on Adenosine receptor A2a came to 1390 nM; on Adenosine receptor A1, 376 nM; at Adenosine receptor A2b, 42 nM.
Consider `CCn1c(=O)c2nc(-c3cnn(Cc4cccc(C(F)(F)F)c4)c3)[nH]c2n(CC)c1=O`, for which the Ratio Ki in the experiment filed under Homo sapiens [1] was 44; in the experiment filed under Homo sapiens [2], 34; in the experiment filed under Homo sapiens [3] it was 34.
Consider `Cn1c(=O)c2[nH]c(-c3cnn(Cc4cccc(F)c4)c3)nc2n(C)c1=O`, for which the Ratio Ki in the experiment listed under Homo sapiens [1] amounted to 17; in the experiment filed under Homo sapiens [3], 7.
For the molecule `Cn1c(=O)c2nc(-c3cnn(Cc4cccc(C(F)(F)F)c4)c3)[nH]c2n(C)c1=O`, the Ratio Ki in the experiment filed under Homo sapiens [1] came out at 992; in the experiment filed under Homo sapiens [2], 100; in the experiment filed under Homo sapiens [3] it was 686.
As to `CCn1c(=O)n(CC2CC2)c(=O)c2[nH]c(-c3cnn(Cc4ccccc4)c3)nc21`, the Ratio Ki in the experiment filed under Homo sapiens [1] came out at 11; in the experiment filed under Homo sapiens [3] it was 6. The Ki is 181 nM on Adenosine receptor A2a, 314 nM on Adenosine receptor A1 and 27 nM at Adenosine receptor A2b.
On the same counts, the results for `CCCCn1c(=O)c2[nH]c(-c3cnn(Cc4cccc(F)c4)c3)nc2n(C)c1=O` are 11, 8, 217 nM, 305 nM and 26 nM.
In the same order, the values of `CCn1c(=O)n(CC(C)C)c(=O)c2[nH]c(-c3cn[nH]c3)nc21` are 2, 9, 1220 nM, 348 nM and 141 nM.
Turning to `CCCn1c(=O)c2[nH]c(-c3cnn(Cc4cccc(F)c4)c3)nc2n(CCC)c1=O`, the figures for the Ratio Ki in the experiment filed under Homo sapiens [1], in the experiment listed under Homo sapiens [2] and in the experiment listed under Homo sapiens [3] were 13, 4 and 17, respectively.
